Results: ChEMBL document CHEMBL1126150, “New kappa-receptor agonists based upon a 2-[(alkylamino)methyl]piperidine nucleus” (J Med Chem, 1992)

Columns and labels:
Mus musculus = experiment: Antinociceptive activity was determined using the mouse acetylcholine-induced abdominal constriction test followed by subcutaneous administration; format: functional; settings: Abdomen, sc
Method in brief: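 Mice received each compound by subcutaneous injection and were scored in the acetylcholine-induced abdominal constriction test. An ED50 in mg/kg was determined for each compound.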

[1] = target: T1, Kappa-type opioid receptor (Homo sapiens, UniProt P41145); experiment: Opioid receptor kappa 1 agonist potency in vitro using rabbit vas deferens(LVD) preparation; format: functional, Oryctolagus cuniculus; settings: target entry is the homologue from another species
T1 sequence (P41145 whole entry): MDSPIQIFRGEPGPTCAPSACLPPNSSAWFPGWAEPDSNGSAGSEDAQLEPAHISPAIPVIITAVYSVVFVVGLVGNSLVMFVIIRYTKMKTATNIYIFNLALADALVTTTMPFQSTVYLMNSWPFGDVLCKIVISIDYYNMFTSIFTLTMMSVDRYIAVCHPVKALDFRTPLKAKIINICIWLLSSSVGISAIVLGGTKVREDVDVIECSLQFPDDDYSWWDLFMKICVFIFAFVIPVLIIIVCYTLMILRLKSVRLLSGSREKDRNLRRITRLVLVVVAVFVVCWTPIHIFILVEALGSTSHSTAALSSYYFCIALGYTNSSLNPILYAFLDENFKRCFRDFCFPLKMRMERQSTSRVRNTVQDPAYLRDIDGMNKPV
Method in brief: (§1)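 Isolated rabbit vas deferens (LVD) was used as an in vitro kappa-agonist bioassay. Potency is given as an IC50 in nM, the mean of two independent determinations, with individual values typically within ±10% of the mean. Compounds were tested as racemates.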

[2] = target: Kappa-type opioid receptor (Cavia porcellus) (UniProt P41144); experiment: pKa value was measured against Opioid receptor kappa 1
Chain of Kappa-type opioid receptor (Cavia porcellus) (P41144 whole entry): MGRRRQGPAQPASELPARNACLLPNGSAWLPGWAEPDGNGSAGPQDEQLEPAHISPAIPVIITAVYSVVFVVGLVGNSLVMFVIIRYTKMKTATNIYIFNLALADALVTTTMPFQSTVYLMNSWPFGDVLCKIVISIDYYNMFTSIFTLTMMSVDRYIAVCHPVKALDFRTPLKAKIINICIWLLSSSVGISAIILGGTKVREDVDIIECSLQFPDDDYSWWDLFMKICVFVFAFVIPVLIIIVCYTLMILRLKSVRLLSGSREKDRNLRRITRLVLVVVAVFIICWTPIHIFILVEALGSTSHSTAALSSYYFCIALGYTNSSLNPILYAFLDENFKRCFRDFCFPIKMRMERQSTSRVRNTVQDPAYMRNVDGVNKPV
Method in brief: (§2)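 pKa was found by titration of the compound at a sample concentration of 0.002 M in 10% methanol-water solvent.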

[3] = target: Kappa-type opioid receptor (Cavia porcellus) (UniProt P41144); experiment: pKa value was measured against opioid receptor kappa; method in brief: as §2
[4] = target: T1, Kappa-type opioid receptor; experiment: Opioid receptor kappa agonist potency in vitro using rabbit vas deferens(LVD) preparation; format: functional, Oryctolagus cuniculus; settings: target entry is the homologue from another species; method in brief: as §1
[5] = target: T1, Kappa-type opioid receptor; experiment: Kappa-opioid receptor agonist potency in vitro using rabbit vas deferens(LVD) preparation; format: functional, Oryctolagus cuniculus; settings: target entry is the homologue from another species; method in brief: as §1
[6] = target: Kappa-type opioid receptor (Cavia porcellus) (UniProt P41144); experiment: pKa value was measured against kOpioid receptor kappa 1; method in brief: as §2

Row | SMILES | ED50 (Mus musculus) | also measured
1 | O=C1CCCN(C(=O)Cc2ccc(Cl)c(Cl)c2)C1CN1CCCC1 (stereo unspecified) | 3.4 mg/kg | –
2 | O=C(Cc1ccc(Cl)c(Cl)c1)N1CCCCC1CN1CCCO1 (stereo unspecified) | 0.38 mg/kg | –
3 | COC(=O)/C=C1\CCN(CC2CCCCN2C(=O)Cc2ccc(Cl)c(Cl)c2)C1 (stereo unspecified) | 6.6 mg/kg | –
4 | O=C1CC[C@@H](CN2CCCC2)N(C(=O)Cc2ccc(Cl)c(Cl)c2)C1 | 0.91 mg/kg | –
5 | O=C(Cc1ccc(Cl)c(Cl)c1)N1CCCCC1CN1CC=CCC1 (stereo unspecified) | 0.009 mg/kg | –
6 | O=C(Cc1ccc(Cl)c(Cl)c1)N1CCCCC1CN1CC=CC1 (stereo unspecified) | 0.04 mg/kg | IC50 [1]: 3.5 nM
7 | C=C1CCN(CC2CCCCN2C(=O)Cc2ccc(Cl)c(Cl)c2)CC1 (stereo unspecified) | – | IC50 [1]: 550 nM
8 | O=C(Cc1ccc(Cl)c(Cl)c1)N1CC2(CC[C@H]1CN1CCCC1)OCCO2 | 1.1 mg/kg | –
9 | O=C1CCN(CC2CCCCN2C(=O)Cc2ccc(Cl)c(Cl)c2)C1 (stereo unspecified) | 0.06 mg/kg | pKa [2]: 5.3; IC50 [1]: 0.2 nM
10 | O=C(Cc1ccc(Cl)c(Cl)c1)N1CC[C@@H](O)C[C@H]1CN1CCCC1 | 0.27 mg/kg | IC50 [1]: 120 nM
11 | O=C(Cc1ccc(Cl)c(Cl)c1)N1CCCCC1CN1CCC(O)C1 (stereo unspecified) | 0.01 mg/kg | pKa [3]: 8.1
12 | COC(=O)[C@@H]1CCN(C(=O)Cc2ccc(Cl)c(Cl)c2)[C@H](CN2CCCC2)C1 | > 10 mg/kg | –
13 | O=C(Cc1ccc(Cl)c(Cl)c1)N1CCCCC1CN1CCC2(CC1)OCCO2 (stereo unspecified) | > 10 mg/kg | –
14 | COC(=O)C1=CCCN(CC2CCCCN2C(=O)Cc2ccc(Cl)c(Cl)c2)C1 (stereo unspecified) | 0.41 mg/kg | –
15 | C=CCC1(CN2CCCC2)CCCCN1C(=O)Cc1ccc(Cl)c(Cl)c1 (stereo unspecified) | 2.4 mg/kg | –
16 | O=C(Cc1ccc(Cl)c(Cl)c1)N1[C@@H](CO)CCC[C@H]1CN1CCCC1 | – | IC50 [4]: 2200 nM
17 | O=C(Cc1ccc(Cl)c(Cl)c1)N1CCCCC1CN1CCCCC1 (stereo unspecified) | 0.24 mg/kg | –
18 | C=C1CCN(CC2CCCCN2C(=O)Cc2ccc(Cl)c(Cl)c2)C1 (stereo unspecified) | 0.05 mg/kg | pKa [3]: 7.7

Row | SMILES | ED50 (Mus musculus) | also measured
19 | C[C@H]1CCC[C@@H](CN2CCCC2)N1C(=O)Cc1ccc(Cl)c(Cl)c1 | 0.034 mg/kg | –
20 | O=C(Cc1ccc(Cl)c(Cl)c1)N1CCC2(CC1CN1CCCC1)SCCS2 (stereo unspecified) | 0.025 mg/kg | –
21 | O=C1CCN(CC2CCCCN2C(=O)Cc2ccc(Cl)c(Cl)c2)CC1 (stereo unspecified) | > 10 mg/kg | –
22 | O=C(Cc1ccc(Cl)c(Cl)c1)N1CCCCC1CN1CCCC1 (stereo unspecified) | 0.03 mg/kg | IC50 [5]: 11 nM; pKa [6]: 9
23 | O=C(Cc1ccc(Cl)c(Cl)c1)N1CC[C@H](O)C[C@H]1CN1CCCC1 | 1.4 mg/kg | –
24 | COC(=O)/C=C1/CCN(CC2CCCCN2C(=O)Cc2ccc(Cl)c(Cl)c2)C1 (stereo unspecified) | 0.07 mg/kg | –
25 | N#C/C=C1/CCN(CC2CCCCN2C(=O)Cc2ccc(Cl)c(Cl)c2)C1 (stereo unspecified) | 0.19 mg/kg | IC50 [1]: 0.12 nM
26 | O=C(Cc1ccc(Cl)c(Cl)c1)N1CCC2(CC1CN1CCCC1)OCCO2 (stereo unspecified) | 0.001 mg/kg | –
27 | O=C1CCN(C(=O)Cc2ccc(Cl)c(Cl)c2)C(CN2CCCC2)C1 (stereo unspecified) | 0.018 mg/kg | –
28 | COC(=O)[C@@H]1CCC[C@@H](CN2CCCC2)N1C(=O)Cc1ccc(Cl)c(Cl)c1 | 0.43 mg/kg | –
29 | O=C(Cc1ccc(Cl)c(Cl)c1)N1CCC[C@H](O)[C@H]1CN1CCCC1 | 3.6 mg/kg | –
30 | C[C@@H]1CCC[C@@H](CN2CCCC2)N1C(=O)Cc1ccc(Cl)c(Cl)c1 | 0.4 mg/kg | –
31 | NC(=O)[C@@H]1CCN(C(=O)Cc2ccc(Cl)c(Cl)c2)[C@H](CN2CCCC2)C1 | > 10 mg/kg | –
32 | CN(C)CC1CCCCN1C(=O)Cc1ccc(Cl)c(Cl)c1 (stereo unspecified) | 0.064 mg/kg | IC50 [1]: 102 nM
33 | C=C1CCCN(C(=O)Cc2ccc(Cl)c(Cl)c2)C1CN1CCCC1 (stereo unspecified) | 0.11 mg/kg | –
34 | O=C(Cc1ccc(Cl)c(Cl)c1)N1CCC[C@@H](O)[C@H]1CN1CCCC1 | 1.7 mg/kg | –
35 | N#C/C=C1\CCN(CC2CCCCN2C(=O)Cc2ccc(Cl)c(Cl)c2)C1 (stereo unspecified) | > 10 mg/kg | IC50 [1]: 690 nM
